Data from ChEMBL document CHEMBL4265939, “Discovery of phenylalanine derivatives as potent HIV-1 capsid inhibitors from click chemistry-based compound library” (Eur J Med Chem, 2018).
pEC50, pIC50, pKd: −log10 of the molar value.

Tests used:
[1] = system: Human immunodeficiency virus 1; assay: Antiviral activity against ENV pseudotyped HIV1 B41 infected in human U87 cells expressing CD4/CCR5 measured after 48 hrs by luciferase reporter gene assay; type: functional, organism-based; details: Human immunodeficiency virus 1, B41, U-87 MG
In short: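 Early-stage single-round assay. U87.CD4.CCR5 target cells, 1.2×10^4 cells/well, are seeded and left 24 h at 37°C. Single-round HIV-1 B41 Env-pseudotyped firefly luciferase virus, produced in HEK293T without compound, is mixed with compound or DMSO vehicle and added to the cells. After 48 h at 37°C the cells are lysed, freeze-thawed and read for luciferase. IC50 from 3 parallel tests.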

U-87 MG = assay: Cytotoxicity against human U87 cells expressing CD4/CCR5; type: cell-based; details: u-87mg atcc
MT4 = assay: Cytotoxicity against human MT4 cells assessed as reduction in cell viability after 24 hrs by CytoTox-Glo cytotoxicity assay; type: cell-based; details: mt4, 24 h
In short: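 Uninfected MT-4 cells were cultured for 1 day with various compound concentrations, in parallel with the antiviral assays. Percent viable cells was read by the CytoTox-Glo kit following the manufacturer's protocol. […] Each value was run in at least triplicate and averaged from at least four independent experiments.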

[2] = system: Human immunodeficiency virus 1; assay: Antiviral activity against Human immunodeficiency virus 1 NL4-3 infected in human MT4 cells assessed as protection against virus-induced cytopathic effect after 2 days by bright-glo luciferase reporter gene assay; type: functional, organism-based; details: for pEC50: Human immunodeficiency virus 1, NL4-3, MT4, 48 h, read-out: EC50; for EC50: mt4
In short: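 MT-4 cells are infected with 200 TCID50 of HIV-1 NL4-3 over a range of compound concentrations, allowing multiple rounds of infection. After two days the medium is removed and Bright-Glo luminescence is read. […] At least triplicate; mean ± SD of at least two parallel tests.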

[3] = system: Human immunodeficiency virus 1; assay: Antiviral activity against ENV pseudotyped HIV1 B41 infected in human U87 cells expressing CD4/CCR5 pretreated with virus for 72 hrs followed by infection of cells measured after 48 hrs by luciferase reporter gene assay; type: functional, organism-based; details: Human immunodeficiency virus 1, B41, U-87 MG
In short: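 Late-stage assay. B41 Env-pseudotyped luciferase viruses are produced in 293T cells with compound (100 μM to 0.01 μM, equal DMSO) or DMSO vehicle for 72 h at 37°C. Supernatants are clarified, filtered, freeze-thawed once, diluted ten-fold and used to infect U87.CD4.CCR5 cells for 48 h at 37°C. Lysate luciferase is normalized to virus made in vehicle-treated cells.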

[4] = target: T1, Structural capsid protein (Human immunodeficiency virus 1, UniProt Q76129); assay: Binding affinity to HIV1 NL4-3 hexameric capsid protein by surface plasmon resonance
T1 sequence (Q76129 whole entry): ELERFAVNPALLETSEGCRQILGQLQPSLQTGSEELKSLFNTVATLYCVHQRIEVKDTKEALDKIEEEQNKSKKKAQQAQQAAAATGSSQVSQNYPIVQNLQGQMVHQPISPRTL
In short: (§1)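 SPR at 25°C. HIV-1 NL4-3 CA constructs are amine-coupled at 100 µg/ml in 10 mM sodium acetate, pH 5.0, onto an EDC/sulfo-NHS-activated GLH chip, then ethanolamine-capped. Compound serial dilutions in PBS, 3% DMSO, 0.005% polysorbate 20, pH 7.4 are injected at 100 µl/min with 1 min association and up to 5 min dissociation. Reference-subtracted; KD by equilibrium analysis, at least three experiments.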

[5] = target: T1, Structural capsid protein; assay: Binding affinity to HIV1 NL4-3 N-terminal domain capsid protein by surface plasmon resonance; in short: as §1
[6] = target: T1, Structural capsid protein; assay: Binding affinity to HIV1 NL4-3 monomeric capsid protein by surface plasmon resonance; in short: as §1
[7] = Therapeutic index, ratio of CC50 for human U87 cells to IC50 for ENV pseudotyped HIV1 B41 infected in human U87 cells expressing CD4/CCR5; type: toxicity, cell-based; details: read-out: Ratio CC50/IC50
[8] = Selectivity index, ratio of CC50 for human MT4 cells to EC50 for Human immunodeficiency virus 1 NL4-3 infected in human MT4 cells; type: toxicity, cell-based; details: read-out: Ratio CC50/EC50
In short: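 SI is CC50/EC50, both measured in MT-4 cells. For EC50, 200 TCID50 of NL4-3 infected MT-4 cells over multiple rounds in the presence of various compound concentrations. […] CC50 came from a 1-day CytoTox-Glo viability assay on uninfected cells.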

[9] = system: Human immunodeficiency virus 1; assay: Antiviral activity against Human immunodeficiency virus 1 3B infected in human MT4 cells assessed as inhibition of virus-induced cytopathic effect at 2 uM after 5 days by CellTiter-Glo assay relative to control; type: functional; details: MT4, 120 h
[10] = Cytotoxicity against human MT2 cells after 4 days by XTT assay; type: cell-based
[11] = system: Human immunodeficiency virus 1; assay: Antiviral activity against Human immunodeficiency virus 1 NL4-3 infected in human MT2 cells measured 4 to 5 days post infection by luciferase reporter gene assay; type: functional, organism-based; details: Human immunodeficiency virus 1, NL4-3, MT2

Row | Structure (SMILES) | CC50 (MT4; read-out: CC50) | pEC50 [2] | selectivity ratio [8] | also measured
1 | Cc1[nH]c2ccccc2c1CC(=O)N[C@@H](Cc1ccccc1)C(=O)N(C)c1ccccc1 | > 70.5 µM | 5.23 | – | pIC50 [1]: 7.00; CC50 (U-87 MG): 73 µM; pIC50 [3]: 5.08
2 | COc1ccc(N(C)C(=O)[C@H](Cc2ccccc2)NC(=O)c2cn(Cc3ccccc3Cl)nn2)cc1 | > 19.8 µM | < 4.70 | – | –
3 | COc1ccc(N(C)C(=O)[C@H](Cc2ccccc2)NC(=O)c2cn(Cc3ccc4ccccc4c3)nn2)cc1 | > 57.7 µM | 5.36 | > 13.3 | pIC50 [1]: 5.15; pKd [4]: 4.96; pKd [5]: 4.49; CC50 (U-87 MG): 54.8 µM; pKd [6]: 4.85; pIC50 [3]: 4.51; selectivity ratio [7]: 2.8
4 | COc1ccc(N(C)C(=O)[C@H](Cc2ccccc2)NC(=O)c2cn(CS(=O)(=O)c3ccccc3)nn2)cc1 | > 18.7 µM | – | – | EC50 [2]: Not Active
5 | COc1ccc(N(C)C(=O)[C@H](Cc2ccccc2)NC(=O)c2cn(Cc3cccc([N+](=O)[O-])c3)nn2)cc1 | – | – | – | CC50 (MT4): Not Active; EC50 [2]: Not Active
6 | COc1ccc(N(C)C(=O)[C@H](Cc2ccccc2)NC(=O)c2cn(C[S+]([O-])c3ccccc3)nn2)cc1 (some centres not stated) | > 19.3 µM | 5.18 | > 2.91 | pKd [4]: 4.03; pKd [5]: 4.55; pKd [6]: 4.90
7 | COc1ccc(N(C)C(=O)[C@H](Cc2ccccc2)NC(=O)c2cn(Cc3ccccc3C)nn2)cc1 | > 20.7 µM | 5.10 | > 2.58 | –
8 | COc1ccc(N(C)C(=O)[C@H](Cc2ccccc2)NC(=O)c2cn(Cc3cccc(Cl)c3)nn2)cc1 | – | – | – | CC50 (MT4): Not Active; EC50 [2]: Not Active
9 | COC(=O)c1cccc(-n2cc(C(=O)N[C@@H](Cc3ccccc3)C(=O)N(C)c3ccc(OC)cc3)nn2)c1 | > 19.5 µM | 5.16 | > 2.82 | –
10 | COc1ccc(N(C)C(=O)[C@H](Cc2ccccc2)NC(=O)c2cn(Cc3ccccc3[N+](=O)[O-])nn2)cc1 | > 19.4 µM | 4.99 | > 1.91 | –
11 | COc1ccc(N(C)C(=O)[C@H](Cc2ccccc2)NC(=O)c2cn(Cc3cccc4ccccc34)nn2)cc1 | > 19.2 µM | < 4.72 | – | –
12 | COc1ccc(N(C)C(=O)[C@H](Cc2ccccc2)NC(=O)Cn2nc(C(F)(F)F)c3c2CCCC3)cc1 | – | – | – | inhibition at 2 µM [9]: 100%
13 | COc1ccc(N(C)C(=O)[C@H](Cc2ccccc2)NC(=O)c2cn(Cc3ccccc3C#N)nn2)cc1 | > 21.5 µM | < 4.67 | – | –
14 | COc1ccc(N(C)C(=O)[C@H](Cc2ccccc2)NC(=O)NS(=O)(=O)N2CCCc3ccccc32)cc1 | – | – | – | CC50 at 96 h [10]: 33.3 µM; pEC50 [11]: 6.96
15 | COc1ccc(N(C)C(=O)[C@H](Cc2ccccc2)NC(=O)c2cn(Cc3ccc(C)cc3)nn2)cc1 | – | – | – | CC50 (MT4): Not Active; EC50 [2]: Not Active
16 | COc1ccc(N(C)C(=O)[C@H](Cc2ccccc2)NC(=O)c2cn(Cc3ccc([N+](=O)[O-])cc3)nn2)cc1 | > 19.4 µM | < 4.71 | – | –
17 | COc1ccc(N(C)C(=O)[C@H](Cc2ccccc2)NC(=O)c2cn(CSc3ccccc3)nn2)cc1 | – | – | – | CC50 (MT4): Not Active; EC50 [2]: Not Active
18 | COc1ccc(N(C)C(=O)[C@H](Cc2ccccc2)NC(=O)c2cn(Cc3cccc(C)c3)nn2)cc1 | – | – | – | CC50 (MT4): Not Active; EC50 [2]: Not Active
19 | COc1ccc(N(C)C(=O)[C@H](Cc2ccccc2)NC(=O)c2cn(C3CC(n4cc(C)c(=O)[nH]c4=O)OC3CO)nn2)cc1 (some centres not stated) | > 16.6 µM | 4.98 | > 1.59 | –
20 | COc1ccc(N(C)C(=O)[C@H](Cc2ccccc2)NC(=O)c2cn(Cc3ccc(Cl)cc3)nn2)cc1 | > 19.8 µM | < 4.70 | – | –
21 | COc1ccc(N(C)C(=O)[C@H](Cc2ccccc2)NC(=O)c2cn(-c3ccc4c(c3)OCO4)nn2)cc1 | > 20 µM | 4.83 | > 1.34 | –
22 | COc1ccc(N(C)C(=O)[C@H](Cc2ccccc2)NC(=O)c2cn(Cc3cccc(C#N)c3)nn2)cc1 | > 21.5 µM | 5.04 | > 2.36 | –
23 | COc1ccc(N(C)C(=O)[C@H](Cc2ccccc2)NC(=O)c2cn(Cc3ccc(C#N)cc3)nn2)cc1 | > 21.5 µM | 5.05 | > 2.4 | –
